Most compounds without a hit are left out; they make up all but 3.5% or so of the library.
MrgX1 agonist = agonists of human MrgX1 receptor, primary screen, HEK293 cells, Fluo-4 calcium flux | AID 588627, 2011 | B-score at 10 µM | Fluo-4 calcium fluorescence, agonist mode; stronger effect = higher value | 310,000 compounds, 0.44% hits;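 active = calcium response B-score plate-corrected fluorescence ratio at least 3 library SD, with starting fluorescence B-score inside 5 SD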
Target sequence (Q96LB2 whole entry, looked up): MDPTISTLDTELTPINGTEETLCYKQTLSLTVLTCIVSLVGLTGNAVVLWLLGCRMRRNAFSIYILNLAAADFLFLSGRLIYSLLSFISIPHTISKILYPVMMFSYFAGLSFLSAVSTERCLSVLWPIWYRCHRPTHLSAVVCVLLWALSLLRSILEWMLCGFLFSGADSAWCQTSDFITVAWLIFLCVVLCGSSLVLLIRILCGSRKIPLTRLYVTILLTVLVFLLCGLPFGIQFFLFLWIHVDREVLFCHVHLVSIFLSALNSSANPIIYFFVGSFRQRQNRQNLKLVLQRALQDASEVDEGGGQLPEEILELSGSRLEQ
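Material: HEK293 cells stably expressing human MrgX1 receptor | Quantity: 15,000 cells per well | Times: Cells plated overnight, dye loaded 0.5 h 37 °C, 0.5 h room temperature | Measured by: Kinetic Fluo-4 NW fluorescence of intracellular calcium | Control set: Positive and negative controls per plate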
MrgX1 allo act = positive allosteric modulators of MrgX1, primary screen, HEK293 cells, Fluo-4 calcium flux | Mas-related G-protein coupled receptor member X1 (Homo sapiens), Q96LB2 | FDSS; stronger effect = higher value | B-score at 10 µM | 310,000 compounds, 0.63% hits | AID 588675, 2011;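 active = plate-corrected calcium response at least 3 library SD above typical, normal starting fluorescence, not activating the receptor alone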;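 note: compound read alongside a low EC10 to EC30 dose of BAM8-22 agonist; peak minus trough fluorescence over baseline measured at the second addition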
MrgX1 antag = antagonists of human MrgX1 receptor, primary screen, HEK293 cells, Fluo-4 calcium flux; AID 588676, 2011; B-score at 10 µM; BAM8-22 antagonism; stronger effect = lower value; 310,000 compounds, 1.3% hits; Mas-related G-protein coupled receptor member X1 (Homo sapiens), Q96LB2;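 active = calcium-response B-score plate-corrected more than 3 library SD below zero, starting fluorescence within 5 deviations, no agonist response on first addition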;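 note: peak minus trough fluorescence over baseline after final BAM8-22 challenge near maximal dose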
RGS4 block = RGS4 inhibitors, primary screen, cell-based, HEK293 M3R inducible RGS4, calcium flux; Fluo-4 calcium flux; stronger effect = higher value; triggered by carbachol at its EC20; B-score at 10 µM; 310,000 compounds, 0.45% hits; AID 463165, 2010;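 active = B-score, a plate-corrected calcium signal, over three deviations above library mean, with baseline fluorescence within five deviations of library mean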;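 note: RGS4 expression induced by doxycycline in cells with stable M3 receptor; B-score is computed from the integrated fluorescence ratio over baseline after carbachol; higher B-score means a larger calcium signal and so more RGS4 inhibition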
Target sequence (P49798 whole entry, looked up): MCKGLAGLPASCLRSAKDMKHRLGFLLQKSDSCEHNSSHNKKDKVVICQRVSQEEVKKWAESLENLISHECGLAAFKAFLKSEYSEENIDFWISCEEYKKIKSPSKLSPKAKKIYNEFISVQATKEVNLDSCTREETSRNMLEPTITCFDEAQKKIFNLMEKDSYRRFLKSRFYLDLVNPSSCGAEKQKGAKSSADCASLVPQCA
RGS4 act = RGS4 potentiators or activators, primary screen, cell-based, HEK293 M3R inducible RGS4, calcium flux | carbachol calcium flux Fluo4; stronger effect = lower value | B-score at 10 µM | 310,000 compounds, 0.92% hits | AID 463111, 2010;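 active = B-score of the integrated calcium signal more than 4 SD below the library mean, with starting fluorescence not abnormally high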;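 note: negative B-score means reduced calcium response which marks RGS4 activation or potentiation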
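Reagent: ECmax carbachol challenge; Test system: M3R-expressing HEK293 line, RGS4 induced by doxycycline; Schedule: overnight RGS4 induction, 30 min dye load 37 °C, 20 min compound RT; Detection: calcium dye Fluo4 fluorescence; Read-out: Agonist-evoked peak-minus-minimum fluorescence over baseline, integrated ratio, B score.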
MrgX1 antag conf = MrgX1 receptor antagonists, duplicate retest, confirmation, HEK293 cells, Fluo-4 calcium flux; shares compounds with MrgX1 antag; BAM8-22 calcium flux; stronger effect = lower value; remaining BAM8-22 calcium response % of control (stronger effect = lower value), % at 10 µM; 2,300 compounds, 19% hits; AID 602420, 2012;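 active = remaining agonist calcium response no higher than 100% minus 3 SD of agonist-only control wells, with starting fluorescence near control levels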;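 note: agonist BAM8-22 given at a near maximal EC90 to ECmax level; peak minus minimum fluorescence divided by baseline after agonist addition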
HEK293 Ca flux = nonspecific calcium signal in parental HEK293, confirmation, counter-screen for MrgX1 antagonist project, parental HEK293 cells, Fluo-4 calcium flux; shares compounds with MrgX1 antag; fluorescence ratio F(max-min)/F0 at 10 µM; Fluo-4 calcium fluorescence, FDSS; 4,000 compounds, 2% hits;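 active = duplicate-averaged calcium fluorescence ratio at least three times the standard deviation of buffer wells, a nonspecific response in parental cells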
HEK293 Ca counter = calcium response in parental HEK293 cells, primary screen, counter-screen for MrgX1 allosteric activator project, cell-based, Fluo-4 calcium flux, duplicate; 4,000 compounds, 0.4% hits; fluorescence ratio F(max-min)/F0 at 10 µM; shares compounds with MrgX1 antag; Fluo-4 fluorescence ratio; stronger effect = higher value; AID 624114, 2012;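 active = calcium fluorescence ratio, averaged over duplicates, at least 3 SD of the buffer-well ratio, meaning a nonspecific response in receptor-free cells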;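 note: untransfected parental HEK293 lacking MrgX1 used as counterscreen for MrgX1 allosteric activators; fluorescence change taken during the second addition on a kinetic imager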
HEK293 Ca cntr2 = calcium response in parental HEK293 cells, primary screen, counter-screen for MrgX1 agonist project, cell-based, Fluo-4 calcium flux, duplicate, agonist mode; shares compounds with MrgX1 antag; Fluo-4 calcium fluorescence (FDSS); stronger effect = higher value; fluorescence ratio F(max-min)/F0 at 10 µM; 4,000 compounds, 8.7% hits;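 active = calcium fluorescence ratio at least three times the spread of buffer wells, meaning a non-specific response in parental cells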
An asterisk follows results filed as active; i = inactive; / = not tested or not shown.

SMILES	MrgX1 agonist	MrgX1 allo act	MrgX1 antag	RGS4 block	RGS4 act	MrgX1 antag conf	HEK293 Ca flux	HEK293 Ca counter	HEK293 Ca cntr2
COc1ccc(Cl)cc1-n1c(C)ccc1C	i	i	-8.4*	i	i	i	i	i	i
O=C(Nc1ccc(NC(=O)c2ccccc2)nc1)c1ccncc1	i	i	-6.8*	i	i	i	i	i	i
C=CCNC(=O)c1c(CS(=O)(=O)c2ccccc2)noc1C(=O)NCc1ccccc1	i	i	i	/	/	/	/	/	/
COc1ccc(-c2csc(NC(=O)C3CCN(c4ncnc5sc(C)c(C)c45)CC3)n2)cc1OC	i	i	-6*	i	i	79%*	i	i	i
Cc1cc(S(=O)(=O)N2CCCOC2CNC(=O)C(=O)NCc2cccs2)ccc1F (stereo not given)	i	i	i	i	i	/	/	/	/
O=C(NC1CCCC1)C(c1ccc(Cl)cc1)N1CCc2ccccc21 (stereo not given)	i	i	-4.8*	i	i	i	i	i	i
Cc1cc(Nc2ccc(F)cc2)nc(N)n1	i	i	i	i	i	/	/	/	/
Cc1ccccc1CC1SC(N=C(N)N)=NC1=O (stereo not given)	i	i	i	i	i	/	/	/	/
COc1ccc(COC(=O)c2ccc(S(=O)(=O)N3CCC(C)CC3)cc2)cc1	i	i	-6.8*	i	i	i	i	i	i
O=C(COC(=O)c1cnccn1)NCCc1ccc(Cl)cc1Cl	i	i	-5.9*	i	i	i	i	i	i
Nc1c(C(=O)c2ccccc2)sc2nsc(SCCN3CCCC3)c12	i	i	i	i	i	/	/	/	/
COc1ccc2ccccc2c1/C=N/NC(=O)c1nnn(-c2nonc2N)c1CN(C)C	i	i	i	i	i	/	/	/	/
O=C(COC(=O)C1C2CC3OC(=O)C1C3C2)Nc1cccc(C(F)(F)F)c1 (stereo not given)	i	i	i	i	i	/	/	/	/
c1ccc(-c2ccccc2-c2nc(-c3ccncc3)no2)cc1	i	i	-4.7*	i	i	i	i	i	i
O=S(=O)(Cc1ccccc1)Nc1ccccc1	i	i	i	i	i	/	/	/	/
CCn1c(=O)[nH]c2cc(C(=O)Nc3cc(C)cc(C)c3)ccc2c1=O	i	i	-5.1*	i	i	82%*	i	i	i
CCO[C@H]1OC(C(=O)N2CCN(Cc3ccccc3)CC2)=C[C@@H](c2coc3ccccc3c2=O)[C@@H]1CCCO	i	i	i	i	i	/	/	/	/
COc1ccc(NC(=O)c2ccc(Cl)c(S(=O)(=O)N3CCc4ccccc4C3)c2)cn1	i	i	-5.5*	i	i	38%*	i	i	i
CC(C)[C@H]1COCCS(=O)(=O)N1Cc1ccccc1F	i	i	-5.3*	i	i	i	i	i	i
COC(=O)c1c(-c2c(Cl)cccc2Cl)noc1C(=O)NNC(=O)N(C)C	i	i	i	i	i	/	/	/	/
COc1ccccc1OC(C)C(=O)Nc1nc(-c2ccc(S(=O)(=O)N3CCOCC3)cc2)cs1 (stereo not given)	i	i	i	i	i	/	/	/	/
Cc1ccc(CNC(=S)NC2CCC(C(C)(C)C)CC2)cc1 (stereo not given)	i	i	-6.3*	i	i	63%*	i	i	i
CCN(C(=O)COc1ncnc2ccc(Br)cc12)C1CCS(=O)(=O)C1 (stereo not given)	i	i	-5.7*	i	i	i	i	i	i
CCOc1cc(/C=N/N=C/c2ccc(O)c(OCC)c2)ccc1O	i	i	i	i	i	/	/	/	/
Oc1ccccc1N1CCN(CC(O)COC2CCCc3ccccc32)CC1 (stereo not given)	i	i	i	i	i	/	/	/	/
SMILES	MrgX1 agonist	MrgX1 allo act	MrgX1 antag	RGS4 block	RGS4 act	MrgX1 antag conf	HEK293 Ca flux	HEK293 Ca counter	HEK293 Ca cntr2
c1ccc(CSc2nnc(Cc3ccccn3)o2)cc1	i	i	-7.8*	i	i	i	i	i	i
CCc1ccc(-c2nc(CS(=O)CC(=O)NCc3ccco3)c(C)o2)cc1 (stereo not given)	i	i	i	i	i	/	/	/	/
COc1ccc2[nH]c3c(c2c1)CCNC3C1CC=C(C)CC1 (stereo not given)	i	i	-8.9*	i	i	i	i	i	i
CCn1c(-c2csc(-c3ccc(Cl)cc3)n2)n[nH]c1=S	i	i	-6*	i	i	i	i	i	i
Cc1ccc(C)c(NS(=O)(=O)c2ccc3[nH]c(=O)oc3c2)c1	i	i	-5.3*	i	i	i	i	i	i
CC(=O)Nc1ccc(N2CCN(c3ccc(C(F)(F)F)cn3)CC2)nc1	i	i	i	i	i	/	/	/	/
Cc1ccc2sc(NC(=O)CSc3nc(C)cc(C)c3C#N)nc2c1	i	i	-6.4*	i	i	i	i	i	i
CCC(=O)N1CCc2cc(Br)cc(S(=O)(=O)CC(=O)OC)c21	i	i	-5.9*	i	i	i	i	i	i
O=C(Nc1cc(Cl)cc(Cl)c1)c1ccno1	i	i	-4.5*	i	i	i	i	i	i
CN(C)S(=O)(=O)Oc1cccc(C(=O)Nc2ccccc2Cl)c1	i	i	i	i	i	/	/	/	/
O=C(CCN1C(=O)/C(=C/C=C/c2ccccc2)SC1=S)Nc1nc2ccccc2s1	i	i	i	i	i	/	/	/	/
